Measurements from ChEMBL document CHEMBL4665823, “Assessing the Perturbing Effects of Drugs on Lipid Bilayers Using Gramicidin Channel-Based In Silico and In Vitro Assays” (J Med Chem, 2020).
Activity calls are given as the source filed them. No cut-off for these calls is given here.

Assays:
Lipid bilayer [1] = test: Induction of membrane perturbation in DC22:1PC LUV bilayer assessed as change in deltaG for gramicidin mixture monomer to dimer by fluorescence quenching assay (reference value: 0 kcal/mol)
Lipid bilayer [2] = test: Induction of membrane perturbation in DC18:1PC LUV bilayer assessed as fluorescence quench rate by measuring gramicidin mixture monomer to dimer equilibrium at 30 uM by fluorescence quenching assay
In short: (§1)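 DC18:1PC LUVs (gramicidin mixture gD:lipid 1:40,000) loaded with 25 mM ANTS at 10 mM lipid, equilibrated 3 h at room temperature, sonicated 1 min, about 130 nm diameter. Drug added; samples held ≥10 min at 25 °C in the dark, then stopped-flow mixed with 50 mM TlNO3/94 mM NaNO3/10 mM HEPES, pH 7. Ex 352 nm, em >450 nm; quench rate from stretched-exponential fit.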

Lipid bilayer [3] = test: Induction of membrane perturbation in DC22:1PC LUV bilayer assessed as effect on potential of mean force by measuring reduction in deltaG for gramicidin mixture monomer to dimer and pure gramicidin-bilayer by fluorescence quenching assay
Lipid bilayer [4] = test: Induction of membrane perturbation in DC22:1PC LUV bilayer assessed as change in deltaG for pure gramicidin monomer to dimer by fluorescence quenching assay (reference value: 0 kcal/mol)
Lipid bilayer [5] = test: Induction of membrane perturbation in DC22:1PC LUV bilayer assessed as fluorescence quench rate by measuring increase in R(drug)/R(control) ratio by fluorescence quenching assay
In short: (§2)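 ANTS-loaded (25 mM) DC22:1PC LUVs with gD at gramicidin:lipid 1:2000, rehydrated to 10 mM lipid, 3 h equilibration, 1 min sonication. Drug-exposed vesicles were incubated ≥10 min at 25 °C in the dark, then mixed by stopped-flow with Tl+ quench buffer (50 mM TlNO3, pH 7). Fluorescence (ex 352, em >450 nm) was fitted to a stretched exponential; rate given relative to drug-free control.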

Lipid bilayer [6] = test: Induction of membrane perturbation in DC20:1PC LUV bilayer assessed as fluorescence quench rate by measuring gramicidin mixture monomer to dimer equilibrium at 30 uM by fluorescence quenching assay
Lipid bilayer [7] = test: Induction of membrane perturbation in DC22:1PC LUV bilayer assessed as fluorescence quench rate by measuring gramicidin mixture monomer to dimer equilibrium at 30 uM by fluorescence quenching assay; in short: as §2
Lipid bilayer [8] = test: Induction of membrane perturbation in DC22:1PC LUV bilayer assessed as fluorescence quench rate by measuring increase in R(drug)/R(control) ratio at gD:lipid molar ratio of > 1:400 in presence of 10 mol % cholesterol by fluorescence quenching assay
In short: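 Cholesterol added at 10 mol % before LUV formation; DC22:1PC vesicles made with gD:lipid molar ratios between 1:200 and 1:2000, ANTS-loaded. Tl+ influx was followed by stopped-flow fluorescence quench at 25 °C (ex 352 nm, em >450 nm), and traces were fitted to a stretched exponential.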

Lipid bilayer [9] = test: Induction of membrane perturbation in DC22:1PC LUV bilayer assessed as effect on potential of mean force by measuring increase in deltaG for gramicidin mixture monomer to dimer and pure gramicidin-bilayer by fluorescence quenching assay
In short: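 ΔΔG(monomer↔dimer) was derived from Tl+/ANTS quench-rate ratios in DC22:1PC LUVs at 1:2000 gramicidin:lipid. Ratios were adjusted for estimated bilayer drug mole fraction and extrapolated linearly to a drug:lipid ratio of 0.084, matching the coarse-grained simulations. Stopped-flow was run at 25 °C.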

Lipid bilayer [10] = test: Induction of membrane perturbation in DC22:1PC LUV bilayer assessed as fluorescence quench rate by measuring gramicidin mixture monomer to dimer equilibrium at 1800 uM by fluorescence quenching assay; in short: as §2
Lipid bilayer [11] = test: Induction of membrane perturbation in DC18:1PC LUV bilayer assessed as fluorescence quench rate by measuring gramicidin mixture monomer to dimer equilibrium at 1800 uM by fluorescence quenching assay; in short: as §1
Lipid bilayer [12] = test: Induction of membrane perturbation in DC20:1PC LUV bilayer assessed as fluorescence quench rate by measuring gramicidin mixture monomer to dimer equilibrium at 1800 uM by fluorescence quenching assay
Lipid bilayer [13] = test: Induction of membrane perturbation in DC20:1PC LUV bilayer assessed as fluorescence quench rate by measuring gramicidin mixture monomer to dimer equilibrium at 300 uM by fluorescence quenching assay
Lipid bilayer [14] = test: Induction of membrane perturbation in DC22:1PC LUV bilayer assessed as fluorescence quench rate by measuring gramicidin mixture monomer to dimer equilibrium at 300 uM by fluorescence quenching assay; in short: as §2
Lipid bilayer [15] = test: Induction of membrane perturbation in DC18:1PC LUV bilayer assessed as fluorescence quench rate by measuring gramicidin mixture monomer to dimer equilibrium at 300 uM by fluorescence quenching assay; in short: as §1
Lipid bilayer [16] = test: Induction of membrane perturbation in DC18:1PC LUV bilayer assessed as fluorescence quench rate by measuring gramicidin mixture monomer to dimer equilibrium at 10 uM by fluorescence quenching assay; in short: as §1
Lipid bilayer [17] = test: Induction of membrane perturbation in DC20:1PC LUV bilayer assessed as fluorescence quench rate by measuring gramicidin mixture monomer to dimer equilibrium at 10 uM by fluorescence quenching assay
Lipid bilayer [18] = test: Induction of membrane perturbation in DC22:1PC LUV bilayer assessed as fluorescence quench rate by measuring gramicidin mixture monomer to dimer equilibrium at 10 uM by fluorescence quenching assay; in short: as §2
Lipid bilayer [19] = test: Induction of membrane perturbation in DC18:1PC LUV bilayer assessed as effect on potential of mean force by measuring reduction in deltaG for gramicidin mixture monomer to dimer and pure gramicidin-bilayer by fluorescence quenching assay
Lipid bilayer [20] = test: Induction of membrane perturbation in DC22:1PC LUV bilayer assessed as fluorescence quench rate by measuring gramicidin mixture monomer to dimer equilibrium at 100 uM by fluorescence quenching assay
Lipid bilayer [21] = test: Induction of membrane perturbation in DC18:1PC LUV bilayer assessed as fluorescence quench rate by measuring gramicidin mixture monomer to dimer equilibrium at 100 uM by fluorescence quenching assay
Lipid bilayer [22] = test: Induction of membrane perturbation in DC20:1PC LUV bilayer assessed as fluorescence quench rate by measuring gramicidin mixture monomer to dimer equilibrium at 100 uM by fluorescence quenching assay
Lipid bilayer [23] = test: Induction of membrane perturbation in DC20:1PC LUV bilayer assessed as fluorescence quench rate by measuring gramicidin mixture monomer to dimer equilibrium at 30000 uM by fluorescence quenching assay
Lipid bilayer [24] = test: Induction of membrane perturbation in DC22:1PC LUV bilayer assessed as fluorescence quench rate by measuring reduction in R(drug)/R(control) ratio by fluorescence quenching assay
Lipid bilayer [25] = test: Induction of membrane perturbation in DC22:1PC LUV bilayer assessed as fluorescence quench rate by measuring gramicidin mixture monomer to dimer equilibrium at 30000 uM by fluorescence quenching assay
Lipid bilayer [26] = test: Induction of membrane perturbation in DC18:1PC LUV bilayer assessed as fluorescence quench rate by measuring gramicidin mixture monomer to dimer equilibrium at 30000 uM by fluorescence quenching assay

Compound | deltaG (Lipid bilayer [1]) | Activity (Lipid bilayer [3]) | deltaG (Lipid bilayer [4]) | Activity (Lipid bilayer [5]) | also measured
CC(C)(C)CC(C)(C)c1ccc(OCCOCCOCCOCCOCCOCCOCCOCCOCCOCCO)cc1 | -1.6 kcal/mol | Active | -1.5 kcal/mol | Dose-dependent effect | Activity (Lipid bilayer [2]): inactive; Activity (Lipid bilayer [6]): inactive; Activity (Lipid bilayer [7]): Active
CC(C)CCC[C@@H](C)[C@H]1CC[C@H]2[C@@H]3CC=C4C[C@@H](O)CC[C@]4(C)[C@H]3CC[C@]12C | – | – | 2.5 kcal/mol | – | Activity (Lipid bilayer [8]): Active; Activity (Lipid bilayer [9]): Active
CCCCCCCCO | -0.3 kcal/mol | Active | -0.4 kcal/mol | Dose-dependent effect | Activity (Lipid bilayer [10]): Active; Activity (Lipid bilayer [11]): inactive; Activity (Lipid bilayer [12]): inactive
CCCCCCCCCCCCOP(=O)([O-])OCC[N+](C)(C)C | -0.5 kcal/mol | Active | -0.5 kcal/mol | Dose-dependent effect | Activity (Lipid bilayer [13]): inactive; Activity (Lipid bilayer [14]): Active; Activity (Lipid bilayer [15]): inactive
CCCCCCCCCCCCOCCOCCOCCOCCOCCOCCO | -1.5 kcal/mol | Active | -1.4 kcal/mol | Dose-dependent effect | Activity (Lipid bilayer [16]): inactive; Activity (Lipid bilayer [17]): inactive; Activity (Lipid bilayer [18]): Active
COc1cc(CNC(=O)CCCC/C=C/C(C)C)ccc1O | -0.6 kcal/mol | Active | -0.5 kcal/mol | – | Activity (Lipid bilayer [19]): Active; Activity (Lipid bilayer [20]): Active; Activity (Lipid bilayer [21]): inactive; Activity (Lipid bilayer [22]): inactive
C1CCCCC1 | 0 kcal/mol | – | 0 kcal/mol | – | Activity (Lipid bilayer [23]): inactive; Activity (Lipid bilayer [24]): Dose-dependent effect; Activity (Lipid bilayer [25]): Active; Activity (Lipid bilayer [26]): inactive; Activity (Lipid bilayer [9]): Active
Oc1ccc(/C=C/c2cc(O)cc(O)c2)cc1 | -1.8 kcal/mol | Active | -1.7 kcal/mol | Dose-dependent effect | Activity (Lipid bilayer [2]): inactive; Activity (Lipid bilayer [6]): inactive; Activity (Lipid bilayer [7]): Active
